Screening data as filed in PubChem BioAssay.
Shown are actives, neighbours in structure and some others; about 3.3% of the full set was active somewhere.
HTRA1 inhibitor – HTRA1 serine protease inhibitors, primary screen, biochemical, fluorescence polarization, HTS; recombinant HTRA1, FP-rhodamine activity-based probe; inhibition, % at 5.96 µM; Q92743; actives 0.5% (n = 340,000); in the data active = inhibition above about 36%
mABHD4 FP – ABHD4 inhibitors, primary screen, biochemical, fluorescence polarization, mouse. purified mABHD4, FP-Rh probe fluorescence polarization. inhibition, % at 8.92 µM. actives 0.54% (n = 370,000);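 active = inhibition exceeding the mean over every tested compound plus 3 SD, cut at about 30% in these data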
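Assay system: wild-type mouse ABHD4 protein; compound: single nominal dose of 8.92 µM, 0.89% DMSO final; schedule: 45 min + 60 min at 25 °C; measured by: FP readout, ex 525 nm / em 598 nm; evaluation: % inhibition of FP-Rh probe binding versus controls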
PRMT1 FP inh – PRMT1 methyltransferase inhibitors, primary screen, biochemical, fluorescence polarization; inhibition, % at 2.79 µM; actives 1.3% (n = 370,000); recombinant PRMT1, activity-based probe fluorescence polarization; Protein arginine N-methyltransferase 1 (Homo sapiens), Q99873;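 active = inhibition above about 21% made by adding two undisclosed values, limit read from the data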
Target sequence (Q99873 whole entry, looked up): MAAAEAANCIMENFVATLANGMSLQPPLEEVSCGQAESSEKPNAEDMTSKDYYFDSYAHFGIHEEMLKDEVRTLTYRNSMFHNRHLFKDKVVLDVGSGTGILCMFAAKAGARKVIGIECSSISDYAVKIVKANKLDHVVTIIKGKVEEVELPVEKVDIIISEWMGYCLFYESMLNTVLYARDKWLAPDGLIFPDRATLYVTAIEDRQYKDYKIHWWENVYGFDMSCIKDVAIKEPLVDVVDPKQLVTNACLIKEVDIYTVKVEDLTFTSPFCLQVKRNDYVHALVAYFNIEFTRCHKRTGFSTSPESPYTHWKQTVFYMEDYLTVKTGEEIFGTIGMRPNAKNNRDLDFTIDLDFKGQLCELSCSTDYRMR
SIAE primary – human SIAE inhibitors, primary screen, biochemical, fluorescence polarization, FP-Rh probe, 1536-well HTS; SIAE FP-Rh probe binding; inhibition, % at 9.66 µM; AID 1053197, 2014; actives 0.69% (n = 370,000);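 active = inhibition above a cutoff: mean of compounds within the control limits plus 3 SD of those, cut at about 17% in these data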
rCAG RNA binder – binders of r(CAG) RNA repeats, primary screen, biochemical, fluorescence. r(CAG) RNA repeat, TO-PRO-1 dye displacement fluorescence. inhibition, % at 3 µM. actives 1.3% (n = 370,000). AID 651821, 2012;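 active = inhibition above the plate cutoff, the mean of all test compounds on that plate plus 3 SD, cut at about 35% in these data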;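 also: higher means more dye released from RNA so lower well fluorescence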
HTRA1 inh conf – HTRA1 protease inhibitors, retest, confirmation, biochemical, fluorescence polarization; inhibition, % at 5.96 µM; recombinant HTRA1, FP-rhodamine activity-based probe; shares compounds with HTRA1 inhibitor; actives 66% (n = 1,600);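 active = mean inhibition over three repeats above a set limit taken from the earlier primary screen, cut at about 37% in these data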;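 also: inhibitors block probe binding so polarization drops and inhibition rises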
A number is an active result.

For O=C(Nc1ccc(Cl)cc1)C1CCCN(c2cnccn2)C1 (stereo unspecified) the results were HTRA1 inhibitor inactive, mABHD4 FP inactive, PRMT1 FP inh inactive, SIAE primary inactive and rCAG RNA binder inactive.
For Cc1ccc(-n2c(C)cc(-c3csc(N)n3)c2C)cc1 the results were HTRA1 inhibitor 52, mABHD4 FP inactive, PRMT1 FP inh inactive, SIAE primary inactive, rCAG RNA binder inactive and HTRA1 inh conf 50.
CN(C)c1ccc(NC(=O)c2cccc(C(=O)Nc3ccc(N(C)C)cc3)n2)cc1 was read as HTRA1 inhibitor 44, mABHD4 FP inactive, PRMT1 FP inh inactive, SIAE primary inactive, rCAG RNA binder inactive and HTRA1 inh conf 65.
For C=CC(C)(C)c1c2occc2c(O)c2ccc(=O)oc12 the results were HTRA1 inhibitor inactive, mABHD4 FP inactive, PRMT1 FP inh inactive, SIAE primary inactive and rCAG RNA binder inactive.
`c1ccc2c(c1)NCC1CCCN21` (stereo unspecified) gave HTRA1 inhibitor 43.7, mABHD4 FP inactive, PRMT1 FP inh inactive, SIAE primary inactive, rCAG RNA binder inactive and HTRA1 inh conf inactive.
Screening CCOc1ccc(C(CC(=O)O)NC(=O)c2sc3ccccc3c2Cl)cc1 (stereo unspecified) returned HTRA1 inhibitor inactive, mABHD4 FP inactive, PRMT1 FP inh inactive, SIAE primary inactive and rCAG RNA binder inactive.
`CC(C)C(=O)NC(c1ccc(Cl)cc1Cl)c1ccc2cccnc2c1O` (stereo unspecified) gave HTRA1 inhibitor 48.7, mABHD4 FP inactive, PRMT1 FP inh inactive, SIAE primary inactive, rCAG RNA binder inactive and HTRA1 inh conf 46.8.
`Fc1c(F)c(F)c(N/N=C/c2c[nH]c3ccccc23)c(F)c1F` gave HTRA1 inhibitor 42.7, mABHD4 FP inactive, PRMT1 FP inh inactive, SIAE primary inactive, rCAG RNA binder inactive and HTRA1 inh conf 41.6.
`COCC(=O)Nc1ncc(S(=O)(=O)c2ccc([N+](=O)[O-])cc2)s1` gave HTRA1 inhibitor inactive, mABHD4 FP inactive, PRMT1 FP inh inactive, SIAE primary inactive and rCAG RNA binder inactive.
Cc1cc2cc(CNC(=S)NCc3ccccc3)ccc2n1C was read as HTRA1 inhibitor 49, mABHD4 FP inactive, PRMT1 FP inh inactive, SIAE primary inactive, rCAG RNA binder inactive and HTRA1 inh conf inactive.
For COc1cccc(N=Nc2ccc3cccnc3c2O)c1 the results were HTRA1 inhibitor 76.9, mABHD4 FP inactive, PRMT1 FP inh inactive, SIAE primary inactive, rCAG RNA binder inactive and HTRA1 inh conf 76.7.
CCOCCCn1c(=S)[nH]c2cc(C(=O)N3CCN(c4ccccc4)CC3)ccc2c1=O was read as HTRA1 inhibitor inactive, mABHD4 FP inactive, PRMT1 FP inh inactive, SIAE primary inactive and rCAG RNA binder inactive.
For O=S(=O)(c1cccc(Cl)c1)N1CN(CC2CCCO2)c2nc3ccccc3nc21 (stereo unspecified) the results were HTRA1 inhibitor inactive, mABHD4 FP inactive, PRMT1 FP inh inactive, SIAE primary inactive and rCAG RNA binder inactive.
Screening O=C(CSc1nnc(COc2ccccc2)o1)Nc1nccs1 returned HTRA1 inhibitor inactive, mABHD4 FP inactive, PRMT1 FP inh inactive, SIAE primary inactive and rCAG RNA binder inactive.
For O=S1(=O)C=CCN1Cc1cn(Cc2ccc(C(F)(F)F)cc2)nn1 the results were mABHD4 FP inactive, PRMT1 FP inh inactive, SIAE primary inactive and rCAG RNA binder inactive.
`COc1ccc(N=Nc2ccc(O)c3ncccc23)cc1` gave HTRA1 inhibitor 44.0, mABHD4 FP inactive, PRMT1 FP inh inactive, SIAE primary inactive, rCAG RNA binder inactive and HTRA1 inh conf 62.5.
Screening Cc1c(C(=O)NCc2ccc3c(c2)OCO3)sc2nc(-c3ccccc3)cn12 returned HTRA1 inhibitor inactive, mABHD4 FP inactive, PRMT1 FP inh inactive, SIAE primary inactive and rCAG RNA binder inactive.
For O=C(NCC(F)(F)F)C1C(=O)Nc2ccccc2C(=O)N1C1CCCC1 (stereo unspecified) the results were mABHD4 FP inactive, PRMT1 FP inh inactive, SIAE primary inactive and rCAG RNA binder inactive.
COc1ccc(CNC(=O)CSc2nc3c([nH]2)c(=O)n(C)c(=O)n3C)cc1 was read as mABHD4 FP inactive, PRMT1 FP inh inactive, SIAE primary inactive and rCAG RNA binder inactive.
Screening CCN(CC)CCn1c2ccccc2c(=O)c2c(O)ccc(O)c21 returned HTRA1 inhibitor 54.6, mABHD4 FP 32.9, PRMT1 FP inh inactive, SIAE primary inactive, rCAG RNA binder inactive and HTRA1 inh conf 48.4.
Screening Cc1cc(C)c(C(=O)Nc2ccc(S(=O)(=O)Nc3onc(C)c3C)cc2)c(C)c1 returned HTRA1 inhibitor inactive, mABHD4 FP inactive, PRMT1 FP inh inactive, SIAE primary inactive and rCAG RNA binder inactive.
CCc1nc2ccc(C(=O)N3CCN(c4ccccc4)CC3)cc2nc1CC was read as HTRA1 inhibitor inactive, mABHD4 FP inactive, PRMT1 FP inh inactive, SIAE primary inactive and rCAG RNA binder inactive.
Screening Cc1ccc(C(=O)NN2C(=O)C3C4C=CC(C4)[C@@H]3C2=O)cc1 (stereo partly specified) returned HTRA1 inhibitor inactive, mABHD4 FP inactive, PRMT1 FP inh inactive, SIAE primary inactive and rCAG RNA binder inactive.
For CC(C)(C)n1cnc2cc(NCc3ccccc3O)ccc21 the results were HTRA1 inhibitor 46, mABHD4 FP inactive, PRMT1 FP inh inactive, SIAE primary inactive, rCAG RNA binder inactive and HTRA1 inh conf inactive.
For O=C(O)C1Nc2ccc(Br)cc2C2C=CCC12 (stereo unspecified) the results were HTRA1 inhibitor 75 and HTRA1 inh conf 69.
CCc1ccc(CNc2ccc(O)cc2)cc1 was read as HTRA1 inhibitor 73 and HTRA1 inh conf 52.
For COc1cc(/C=N/Nc2ccc(Cl)cc2)ccc1OC(=O)c1cccs1 the results were HTRA1 inhibitor 47, mABHD4 FP inactive, PRMT1 FP inh inactive, SIAE primary inactive, rCAG RNA binder inactive and HTRA1 inh conf 68.
COc1ccc(-c2ccc3c(n2)CCCN3S(=O)(=O)c2ccc(F)cc2)cc1 was read as mABHD4 FP inactive, PRMT1 FP inh inactive, SIAE primary inactive and rCAG RNA binder inactive.
O=C(NCc1c(F)cccc1F)C1C2C=CC3(CN(Cc4ccccc4)C(=O)C13)O2 (stereo unspecified) was read as mABHD4 FP inactive, PRMT1 FP inh inactive, SIAE primary inactive and rCAG RNA binder inactive.
Screening Cc1ccccc1N=Nc1ccc(O)c2ncccc12 returned HTRA1 inhibitor 37.2, mABHD4 FP inactive, PRMT1 FP inh inactive, SIAE primary inactive, rCAG RNA binder inactive and HTRA1 inh conf 65.0.
Screening CCOC(=O)[C@]12CCCCC/C=C\1N(Cc1ccc(OC)cc1)C(=O)[C@H]2CC(=O)NCc1cccc2ccccc12 returned mABHD4 FP inactive, PRMT1 FP inh inactive, SIAE primary inactive and rCAG RNA binder inactive.
Screening O=C(CCc1ccc(O)cc1)NNC(=S)NCCc1ccccc1 returned HTRA1 inhibitor inactive, mABHD4 FP inactive, PRMT1 FP inh inactive, SIAE primary inactive and rCAG RNA binder inactive.
